Results taken from article PMC8158046 (Oncoimmunology, 2021).
One block for each substance: values may come before it. Positions of bridges follow the written chain, without caps; N, C: chain ends. Chains are numbered I, II in the order given. No end group written: not given here.

Experiments:
[1] = tested on: MCF-10A normal breast cells; test: MCF-10A cell killing by FACS; format: cell-based, human; settings: for spontaneous cell apoptosis (killing) of MCF-10A cells: 10 μg/ml, 4–6 days, PBMC+MCF-10A, N = 3, mean ± SD
Procedure, shortened: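 MCF-10A cells were co-cultured with donor PBMCs (2x10^6/ml) plus test compound or scrambled peptide at 37°C, 5% CO2. Adherent cells were then detached. Anti-CD45 staining was used to exclude leukocytes, and apoptosis in the gated CD45-negative cells was measured by Annexin V/PI flow cytometry.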

CD45 receptor [2] = biological target: T1, CD45 receptor (Homo sapiens, UniProt P08575); format: cell-based; settings: CD45 blocked with monoclonal antibody and blocking peptide, n = 5
T1 sequence (P08575 195-577 limits assumed): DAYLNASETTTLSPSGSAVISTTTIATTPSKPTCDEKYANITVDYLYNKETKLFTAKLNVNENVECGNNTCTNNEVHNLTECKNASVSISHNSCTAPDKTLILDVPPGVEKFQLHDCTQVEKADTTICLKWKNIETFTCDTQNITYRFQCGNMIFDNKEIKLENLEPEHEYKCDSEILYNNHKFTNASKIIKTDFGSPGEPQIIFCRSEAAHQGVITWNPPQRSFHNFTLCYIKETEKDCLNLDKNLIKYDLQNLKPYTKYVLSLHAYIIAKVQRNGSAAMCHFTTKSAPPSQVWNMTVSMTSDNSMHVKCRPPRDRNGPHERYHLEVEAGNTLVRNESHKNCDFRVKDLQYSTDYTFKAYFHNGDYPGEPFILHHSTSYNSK

MDA-MB-231 cells = test: Tumor cell density by inverted microscope, MDA-MB-231; format: cell-based, human; settings: 10 μg/ml; for effect on MDA-MB-231 tumor cells in the absence of PBMCs: monolayer without PBMC, microscope
Procedure, shortened: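 Tumor cells (MDA-MB-231 or MDA-MB-468, 4x10^5/2 ml) were plated overnight, then cultured with or without donor PBMCs (2x10^6/ml). Test compound or scrambled peptide was added at 10 µg/ml at 37°C, 5% CO2. Wells were washed once with PBS and cell density was documented by inverted light microscopy.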

CD45 signaling pathway [3] = test: CD45 signal transduction by intracellular FACS, PBMC/MDA-MB-231 co-cultures; format: cell-based, human; settings: PBMCs co-cultured with MDA-MB-231 for 24hs, C24D for 15 minutes
Procedure, shortened: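 PBMCs (2x10^6/ml, RPMI with 5% AB serum) were co-cultured for 24 h at 37°C, 5% CO2 with MDA-MB-231 cells pre-plated overnight (4x10^5/2 ml). Test compound was then added for 15 minutes. Phosphorylation was read by FACS in live PBMCs and normalized to the scrambled-peptide control.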

CD45 receptor [4] = biological target: T1, CD45 receptor; test: FACS analysis of C24D binding to PBMC sub-populations
CD45 signaling pathway [5] = format: cell-based, human; settings: incubated with C24D for 5 to 24 hours, 5 separate experiments
CD45 signaling pathway [6] = test: CD45 signal transduction by western blot, PBMC/MDA-MB-231 co-cultures; format: cell-based, human; settings: 10 µg/ml, n = 9, p <0.27
[7] = tested on: PBMCs from healthy female donors co-cultured with MDA-MB-231; test: FACS of activated PBMC sub-populations in co-cultures with MDA-MB-231; format: cell-based, human
Procedure, shortened: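 Lymphocytes were recovered from tumor/PBMC co-cultures; samples with >98% CD45+ cells were used. Cells (0.5x10^6/50 µl PBS) were stained for CD4, CD8, CD56, NKG2D, CD14, CD69, CD57 and CD137. Gated live cells were analysed by flow cytometry; mean ± SD reported, ANOVA with Tukey-Kramer.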

[8] = tested on: PBMCs co-cultured with MCF-10A; test: Cytokine secretion in co-cultures of MCF-10A normal breast cells and PBMCs; format: cell-based, human; settings: MCF-10A/PBMC co-culture after C24D, n = 3
Procedure, shortened: (§1)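 Target cells (MDA-MB-231, MDA-MB-468 or DMEM/10% FCS-grown MCF-10A; 4x10^5/2 ml) were plated overnight. PBMCs (2x10^6/ml, RPMI with 5% AB serum) were added, with test compound added at once (0.1–60 µg/ml) and scrambled peptide as control, at 37°C, 5% CO2. Supernatants were cleared (1200 rpm, 10 min) and stored at −80°C. IFNγ, TNFα, IL-2 and IL-1β were measured by ELISA.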

CD45 receptor [9] = biological target: T2, CD45 receptor (Homo sapiens, UniProt P08575); format: in vitro ADME; settings: 1.5 μM C24D, 3 hours after adding, ELISA read-out
T2 sequence (P08575 26-1306): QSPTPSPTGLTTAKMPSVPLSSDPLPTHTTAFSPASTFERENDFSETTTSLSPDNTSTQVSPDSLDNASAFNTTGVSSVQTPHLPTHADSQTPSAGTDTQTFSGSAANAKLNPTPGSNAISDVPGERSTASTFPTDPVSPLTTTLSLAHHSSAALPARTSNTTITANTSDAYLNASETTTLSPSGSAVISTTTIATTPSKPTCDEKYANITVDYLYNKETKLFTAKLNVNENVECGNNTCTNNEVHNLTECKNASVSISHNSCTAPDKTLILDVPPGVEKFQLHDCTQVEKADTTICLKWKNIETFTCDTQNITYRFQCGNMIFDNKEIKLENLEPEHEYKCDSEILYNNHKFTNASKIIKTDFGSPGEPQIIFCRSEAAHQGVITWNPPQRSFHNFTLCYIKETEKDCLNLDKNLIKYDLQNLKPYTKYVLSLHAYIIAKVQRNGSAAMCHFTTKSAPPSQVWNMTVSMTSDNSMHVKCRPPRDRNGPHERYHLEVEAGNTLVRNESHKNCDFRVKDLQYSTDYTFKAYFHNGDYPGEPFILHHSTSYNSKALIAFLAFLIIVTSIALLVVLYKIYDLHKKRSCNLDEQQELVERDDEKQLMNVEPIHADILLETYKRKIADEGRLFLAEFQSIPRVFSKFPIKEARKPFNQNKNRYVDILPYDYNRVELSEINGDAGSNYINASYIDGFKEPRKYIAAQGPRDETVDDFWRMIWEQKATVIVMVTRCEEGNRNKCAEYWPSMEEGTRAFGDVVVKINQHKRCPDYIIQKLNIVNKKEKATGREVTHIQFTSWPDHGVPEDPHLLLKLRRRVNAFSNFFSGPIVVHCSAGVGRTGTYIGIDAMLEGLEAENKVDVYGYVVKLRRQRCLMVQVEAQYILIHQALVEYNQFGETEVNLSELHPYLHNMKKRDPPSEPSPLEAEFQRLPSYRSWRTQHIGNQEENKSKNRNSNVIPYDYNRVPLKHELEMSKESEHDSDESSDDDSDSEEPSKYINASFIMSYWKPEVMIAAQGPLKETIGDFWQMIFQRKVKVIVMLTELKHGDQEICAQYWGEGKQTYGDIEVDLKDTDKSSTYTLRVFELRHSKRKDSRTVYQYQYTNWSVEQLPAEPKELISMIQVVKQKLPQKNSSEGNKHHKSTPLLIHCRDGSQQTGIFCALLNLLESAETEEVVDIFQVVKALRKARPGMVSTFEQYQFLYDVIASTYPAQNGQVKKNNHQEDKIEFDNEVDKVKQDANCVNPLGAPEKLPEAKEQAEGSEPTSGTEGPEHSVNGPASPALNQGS

CD45 signaling pathway [10] = test: Protein phosphorylation by western blot in fresh PBMCs from TNBC patients; format: cell-based, human; settings: fresh PBMCs from 5 TNBC patients, C24D 5 to 60 minutes, mean ± SD
Procedure, shortened: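 PBMCs were lysed in buffer containing phosphatase inhibitors (NaF, Na3VO4, β-glycerophosphate), freeze-thawed once and cleared at 14,000 rpm. Lysates were run on 10% SDS-PAGE and blotted for phospho-Lck Y505, phospho-Lck Y394, phospho-VAV-1 Y174 and phospho-ZAP70 Y493, with GAPDH as loading control. Bands were quantified by infrared imaging, normalized to control, and reported as mean ± SD.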

[11] = Stability in human whole blood; format: in vitro ADME
MDA-MB-231 xenograft = test: MDA-MB-231 tumor xenograft in nude mice given human PBMCs; format: in vivo, BALB/C nude mice; settings: for increase in human IFN-γ secretion in serum versus S-C24D group: 13 days after PBMC administration, p <0.05
Procedure, shortened: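 Female BALB/c nude mice (5–6 weeks) received 4x10^6 MDA-MB-231 cells s.c. in the right flank. At ~100 mm3 (day 6) they were randomized. Human PBMCs from 2 female donors were pre-incubated 5 min with test compound, scrambled peptide or PBS, then given IV. Treatment (60 or 300 µg/mouse in 200 µl PBS) followed IV twice weekly for 2 weeks. At 13 days, serum human IFNγ was measured. Paraffin tumor sections (pH 6 retrieval) were immunostained for CD45, activated CD56, CD8 and cleaved caspase-3, and 5 fields/slide on 5 slides were quantified.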

[12] = tested on: PBMCs co-cultured with MDA-MB-231; test: Cytokine secretion by ELISA in supernatants of PBMC/MDA-MB-231 co-cultures; format: cell-based, human
Procedure, shortened: as §1

[13] = 10 μg/ml C24D added to co-cultures
[14] = 10 μg/ml C24D, PBMCs from 11 healthy female donors, mean ± SD

IFN-γ in supernatants of co-cultures with blocked CD45 receptor (CD45 receptor [2]): 108 ± 20 pg/mL
Substance: CG-PPRIHPLKRISRTRLPRLHRPFHIS [S-C24D, reference compound]
spontaneous cell apoptosis (killing) of MCF-10A cells [1]: 7.25 ± 2.34%
effect on MDA-MB-231 tumor cells in the absence of PBMCs (MDA-MB-231 cells): no effect

percentage of C24D binding to CD16 after exposure to tumor cells (CD45 receptor [4]): not affected
percentage of CD45+ gated PBMCs that bind C24D (double staining) (CD45 receptor [4]; anti CD45 monoclonal antibody (CD45-APC) and C24D-Alexa-488 conjugated peptide): 100%
effect of C24D treatment on C24D binding to CD8 and NKG2D sub-populations exposed to MDA-MB-231 (CD45 receptor [4]; p <0.05): reversed the decrease
IFN-γ in supernatants of co-cultures with blocked CD45 receptor (CD45 receptor [2]): 107 ± 27 pg/mL
decrease of binding to CD45 in the presence of human plasma (CD45 receptor [9]): 20%
half-life [11]: 2.75 h
Substance: I: CGHHLLRPRRRKRPHSIPTPILIFRSP / II: CGHHLLRPRRRKRPHSIPTPILIFRSP (disulfide I:1-II:1) [C24D]
phosphorylation of Y394 in Lck (CD45 signaling pathway [3]; n = 3): increase
increase of the phosphorylation of VAV-1 versus control (CD45 signaling pathway [3]; n = 3, mean ± SD): 36.2 ± 4.0%
increase of the phosphorylation of Y493 in ZAP70 versus control (CD45 signaling pathway [3]; n = 3, mean ± SD): 50.13 ± 10.2%
leukocyte sub-populations that bound C24D (CD45 receptor [4]; PBMCs from healthy female donors, C24D conjugated to Alexa-488 dye): all 9 of the tested T, NK and monocyte sub-populations bound C24D
Lck, ZAP70 and VAV-1 activation in fresh PBMCs from healthy donors in the absence of tumors (CD45 signaling pathway [5]): no effect
phosphorylation of Lck Y394 (CD45 signaling pathway [6]): increased, but not significant statistically
spontaneous cell apoptosis (killing) of MCF-10A cells [1]: 6.47 ± 0.94%
killing in MCF-10A and PBMCs co-cultures ([1]; treatment with C24D): failed to induce killing
CD57 expression [7, 13]: not influenced
percentage of NKG2D+ and CD45RO+ cells [7, 13]: not influenced
percentage of CD4+/CD69+ cells [7, 14]: 4.1 ± 1.58%
percentage of CD8+/CD69+ cells [7, 14]: 33.23%
TNF-α concentration [8]: 5.6 ± 0.2 pg/mL
tumor apoptosis seen by microscope in PBMC/MDA-MB-231 co-cultures (MDA-MB-231 cells; PBMCs from healthy donors): massive tumor apoptosis
effect on MDA-MB-231 tumor cells in the absence of PBMCs (MDA-MB-231 cells): no effect
phosphorylation of Lck Y394 after addition of C24D, normalized to control (CD45 signaling pathway [10]): 117.4 ± 36.2%
phosphorylation of Lck Y505 after addition of C24D, normalized to control (CD45 signaling pathway [10]): 79.2 ± 3.6%
phosphorylation of VAV-1 after addition of C24D, normalized to control (CD45 signaling pathway [10]): 88.4 ± 26.9%
phosphorylation of ZAP70 Y493 after addition of C24D, normalized to control (CD45 signaling pathway [10]): 116.4 ± 10.4%
tumor cell apoptosis (Cleaved Caspase-3 immunofluorescence) (MDA-MB-231 xenograft; 60 μg (p <0.0013) and 300 μg (p <0.049) per mouse): significant increase
increase in human IFN-γ secretion in serum versus S-C24D group (MDA-MB-231 xenograft; 60 μg per mouse): 68%
increase in human IFN-γ secretion in serum versus S-C24D group (MDA-MB-231 xenograft; 300 μg per mouse): 82%
infiltration of human CD45+ cells in the tumor (immunofluorescence) (MDA-MB-231 xenograft; 60 and 300 μg doses vs S-C24D, p <0.015 and p <0.023): significantly induced
tumor-infiltrating NK (activated CD56+) cells (immunofluorescence) (MDA-MB-231 xenograft; 60 or 300 μg per mouse, p <0.011 and p <0.042): significant increase
tumor-infiltrating human CD8 T cells (immunofluorescence) (MDA-MB-231 xenograft; 60 or 300 μg per mouse, p <0.07 and p <0.1): non-significant
increase in secretion of IL-2 ([12]; C24D 4–6 days, MDA-MB-231/PBMC co-cultures, n = 7, p < 0.0007): 92.2%
increase in secretion of TNF-α ([12]; C24D 4–6 days, MDA-MB-231/PBMC co-cultures, n = 7, p < 0.04): 98%
increase in secretion of IFN-γ ([12]; C24D 4–6 days, MDA-MB-231/PBMC co-cultures, n = 8, p <0.03): 90%
cytokine secretion (IFNγ, IL-2, TNFα, IL-1β) in PBMCs alone ([12]; C24D added to PBMCs alone, no tumor cells): No effect
secretion of IL-1β by monocytes ([12]; C24D added to co-cultures): non-significant effect
